This passage reports inhibition, IC50 and Activity results from ChEMBL document CHEMBL3232947, “Inhibitory effect of turmeric curcuminoids on FLT3 expression and cell cycle arrest in the FLT3-overexpressing EoL-1 leukemic cell line” (J Nat Prod, 2014).

Assay [1] relates to EOL1. The assay can be described thus: Reduction in Flt3 protein level in human EOL-1 cells at 15 uM after 48 hrs by Western blot analysis. It counts as functional. As to conditions: EOL1, 48 h. The method in brief: (§1)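 Treated EoL-1 lysed in RIPA buffer, protein by Folin-Lowry, resolved on 12% SDS-PAGE; probed with rabbit polyclonal anti-FLT3 or anti-STAT5A (1:500) and anti-GAPDH (1:1000), HRP anti-rabbit secondary, chemiluminescence. Band intensities normalized to GAPDH and compared with vehicle control; mean ± SEM, three independent experiments.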
In general terms: A western blot detects proteins with antibodies after separation by electrophoresis.

Assay [2] has as its system EOL1. The assay can be described thus: Reduction in Flt3 protein level in human EOL-1 cells at 15 uM after 24 hrs by Western blot analysis. The following applies: EOL1, 24 h. It counts as functional. The gist of the method: as §1
Assay [3] can be described thus: Cytotoxicity against human EOL-1 cells after 48 hrs by MTT assay. It is filed as functional, cell-based. As to conditions: EOL1, 48 h. The gist of the method:
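Cells seeded at 5.0 × 10^4/well, preincubated 24 h at 37 °C, then exposed to 1.56–50 μM for 48 h (0.1% DMSO vehicle); MTT 4 h at 37 °C, formazan dissolved in DMSO, A578 (ref 630 nm). IC50 = lowest concentration giving 50% growth reduction vs vehicle; mean ± SEM, three independent experiments in triplicate.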
Background: Tetrazolium dyes change colour on reduction, which living cells bring about.

Assay [4] in a line: Antiproliferative activity against human EOL-1 cells at 3 uM after 12 hrs by trypan blue exclusion assay. It counts as functional, EOL1. The gist of the method: (§2)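 EoL-1 cells (RPMI-1640, 10% fetal calf serum, L-glutamine, penicillin/streptomycin) exposed 12 h; viable counts by trypan blue exclusion over time; growth rate (cells/h) taken as slope of cell number vs incubation time, compared with vehicle-control growth rate.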

Assay [5] relates to EOL1. Nature of the assay: Reduction in STAT5A protein level in human EOL-1 cells at 5 uM after 12 hrs by Western blot analysis. It counts as functional. As to conditions: EOL1, 12 h. The method in brief:
as §1

Assay [6] concerns EOL1. The assay can be described thus: Reduction in Flt3 protein level in human EOL-1 cells at 5 uM after 12 hrs by Western blot analysis. The following applies: EOL1, 12 h. It counts as functional. The method in brief: as §1
The subject of assay [7] is EOL1. Nature of the assay: Reduction in STAT5A protein level in human EOL-1 cells at 4 uM after 12 hrs by Western blot analysis. It is filed as functional. The following applies: EOL1, 12 h. The method in brief:
as §1

Assay [8] in a line: Cell cycle arrest in human EOL-1 cells assessed as accumulation at G0/G1 phase at 4 uM after 12 hrs by flow cytometry (reference value: 54 %). It is filed as functional, cell-based. The following applies: EOL1. On the technique in general: In flow cytometry, cells or beads pass a laser one at a time.
Assay [9] in a line: Antiproliferative activity against human EOL-1 cells at 4 uM after 12 hrs by trypan blue exclusion assay. It counts as functional, EOL1. The gist of the method:
as §2

The test system of assay [10] is EOL1. The assay can be described thus: Reduction in Flt3 protein level in human EOL-1 cells at 4 uM after 12 hrs by Western blot analysis. It is filed as functional. The following applies: EOL1, 12 h. The method in brief: as §1
In assay [11] the test system is EOL1. The assay can be described thus: Reduction in Flt3 protein level in human EOL-1 cells at 4 uM after 48 hrs by Western blot analysis. It counts as functional. The following applies: EOL1, 48 h. The gist of the method: as §1
Assay [12] in a line: Cell cycle arrest in human EOL-1 cells assessed as accumulation at G0/G1 phase at 3 uM after 12 hrs by flow cytometry (reference value: 54 %). It counts as functional, cell-based. As to conditions: EOL1.
The subject of assay [13] is EOL1. The assay can be described thus: Reduction in STAT5A protein level in human EOL-1 cells after 12 hrs by Western blot analysis. It counts as functional, cell-based. The method in brief:
as §1

A short description of assay [14]: Cell cycle arrest in human EOL-1 cells assessed as accumulation at G0/G1 phase at 4 uM after 24 hrs by flow cytometry (reference value: 54 %). It is filed as functional, cell-based. As to conditions: EOL1.
Assay [15] deals with EOL1. Nature of the assay: Reduction in Flt3 protein level in human EOL-1 cells at 4 uM after 24 hrs by Western blot analysis. It counts as functional. As to conditions: EOL1, 24 h. The gist of the method:
as §1

For assay [16], the system named is EOL1. The assay can be described thus: Reduction in Flt3 protein level in human EOL-1 cells after 12 hrs by Western blot analysis. It is filed as functional, cell-based. The gist of the method:
as §1

Assay [17] is described as follows: Cell cycle arrest in human EOL-1 cells assessed as accumulation at G0/G1 phase at 5 uM after 12 hrs by flow cytometry (reference value: 54 %). As to conditions: EOL1. It counts as functional, cell-based.
Assay [18] in a line: Cell cycle arrest in human EOL-1 cells assessed as accumulation at G0/G1 phase at 4 uM after 48 hrs by flow cytometry (reference value: 54 %). It counts as functional, cell-based. The following applies: EOL1.
Assay [19] concerns EOL1. The assay can be described thus: Reduction in STAT5A protein level in human EOL-1 cells at 3 uM after 12 hrs by Western blot analysis. It counts as functional. As to conditions: EOL1, 12 h. The gist of the method:
as §1

A short description of assay [20]: Antiproliferative activity against human EOL-1 cells at 5 uM after 12 hrs by trypan blue exclusion assay. It is filed as functional, EOL1. The gist of the method:
as §2

A short description of assay [21]: Cell cycle arrest in human EOL-1 cells assessed as accumulation at G0/G1 phase after 12 hrs by flow cytometry relative to control. As to conditions: EOL1.
Assay [22] has as its system EOL1. The assay can be described thus: Reduction in Flt3 protein level in human EOL-1 cells at 3 uM after 12 hrs by Western blot analysis. It is filed as functional. The following applies: EOL1, 12 h. The gist of the method: as §1
Assay [23] concerns EOL1. Nature of the assay: Reduction in Flt3 protein level in human EOL-1 cells at 10 uM after 48 hrs by Western blot analysis. It counts as functional. As to conditions: EOL1, 48 h. The method in brief: as §1
Assay [24] deals with EOL1. Nature of the assay: Reduction in Flt3 protein level in human EOL-1 cells at 10 uM after 24 hrs by Western blot analysis. It counts as functional. The following applies: EOL1, 24 h. The gist of the method: as §1
The test system of assay [25] is EOL1. Nature of the assay: Reduction in Flt3 protein level in human EOL-1 cells at 10 uM after 12 hrs by Western blot analysis. It is filed as functional. As to conditions: EOL1, 12 h. The method in brief:
as §1

For the molecule `O=C(/C=C/c1ccc(O)cc1)CC(=O)/C=C/c1ccc(O)cc1` [BISDEMETHOXYCURCUMIN], the inhibition (usually the drop in the measured response relative to a control, in per cent) at 15 µM is 3% in the assay on EOL1 [1] and 26% with EOL1 [2]. For the same molecule, in [3], the IC50 (usually the concentration needed to halve the response being measured) was found to be 22.3 µM.
Regarding `COc1cc(/C=C/C(=O)CC(=O)/C=C/c2ccc(O)c(OC)c2)ccc1O` [CURCUMIN], the Activity was found to be 17% in assay [4]; 71% in [8]; 25% in assay [9]; 66% in [12]; 58% in assay [14]; 75% in assay [17]. For the same molecule, the Activity in [18] was 54%; in [20], 58%; in [21], “Dose-dependent effect”. For the same molecule, the inhibition at 5 µM with EOL1 [5] was 82%; in the assay on EOL1 [6], 70%. Besides, the inhibition at 4 µM with EOL1 [7] is 44%; with EOL1 [10], 37%; in the assay with EOL1 [11], 12%; in the assay on EOL1 [15], 33%. Besides, in [3], the IC50 amounted to 6.7 µM. In addition, the inhibition result in the assay with EOL1 [13] and in the assay on EOL1 [16] was “Dose-dependent effect” each time. Also, the results for the inhibition at 3 µM in the assay on EOL1 [19] and in the assay on EOL1 [22] were 13% and 17%, respectively.
Consider `COc1cc(/C=C/C(O)=C/C(=O)/C=C/c2ccc(O)cc2)ccc1O` [DEMETHOXYCURCUMIN], for which the results for the inhibition at 10 µM with EOL1 [23], in the assay on EOL1 [24] and in the assay on EOL1 [25] were 46%, 32% and 4%, respectively. In assay [3], this molecule returned an IC50 of 15.6 µM.
